Consider two compounds from ChEMBL document CHEMBL3352617, “Discovery of 9-(1-phenoxyethyl)-2-morpholino-4-oxo-pyrido[1,2-a]pyrimidine-7-carboxamides as oral PI3Kβ inhibitors, useful as antiplatelet agents” (Bioorg Med Chem Lett, 2014).

Values after ≈ are worked out from the molar mass of the structure shown. Active and inactive are the calls of the source. The calls are words filed in the database; no cut-off is given here.

For data set [1], the target named is T1, A-type voltage-gated potassium channel KCND3 (Homo sapiens, UniProt Q9UK17).
T1 sequence (Q9UK17 whole entry): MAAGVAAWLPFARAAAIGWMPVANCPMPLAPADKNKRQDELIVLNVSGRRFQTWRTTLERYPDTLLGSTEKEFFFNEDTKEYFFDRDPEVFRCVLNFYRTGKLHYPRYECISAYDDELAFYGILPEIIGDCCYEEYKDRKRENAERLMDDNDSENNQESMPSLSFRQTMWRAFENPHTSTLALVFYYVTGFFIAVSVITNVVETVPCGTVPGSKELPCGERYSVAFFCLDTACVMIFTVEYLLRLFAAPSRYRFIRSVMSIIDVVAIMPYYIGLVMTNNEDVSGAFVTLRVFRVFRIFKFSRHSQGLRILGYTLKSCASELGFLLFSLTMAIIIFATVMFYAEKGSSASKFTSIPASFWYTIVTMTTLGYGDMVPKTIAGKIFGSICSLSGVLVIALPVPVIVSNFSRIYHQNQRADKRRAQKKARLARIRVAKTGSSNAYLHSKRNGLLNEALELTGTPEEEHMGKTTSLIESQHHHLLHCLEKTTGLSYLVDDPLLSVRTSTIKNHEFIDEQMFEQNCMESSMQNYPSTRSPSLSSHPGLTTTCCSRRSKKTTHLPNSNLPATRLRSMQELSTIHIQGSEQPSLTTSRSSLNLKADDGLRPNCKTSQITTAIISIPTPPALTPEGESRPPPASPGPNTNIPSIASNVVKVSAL
In words: Inhibition of human Kv4.3 channel expressed in CHO cells at 20.4 +/- 2.4 uM by patch clamp assay. In kind it is cell-based.

Data set [2] can be described thus: Solubility of the compound in DMSO/HBSS at pH 7.4. In kind it is physicochemical. Put shortly: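 Compound from DMSO stock added to HBSS buffer. Solubility measured at pH 7.4.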
Data set [3] can be described thus: Volume of distribution at steady state in Beagle dog at 1 umol/kg, iv and 2 umol/kg, po. In kind it is ADME, organism-based, Canis lupus familiaris. The following applies: in vivo, read-out: Vdss. Put shortly: (§1)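 Fasted male Beagle dogs dosed iv or po (iv N = 5, po N = 4). Plasma concentrations analysed by noncompartmental analysis to give CL, Vss and oral F.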

For data set [4], the target named is T2, Phosphatidylinositol 4,5-bisphosphate 3-kinase catalytic subunit delta isoform (Homo sapiens, UniProt O00329).
T2 sequence (O00329 whole entry): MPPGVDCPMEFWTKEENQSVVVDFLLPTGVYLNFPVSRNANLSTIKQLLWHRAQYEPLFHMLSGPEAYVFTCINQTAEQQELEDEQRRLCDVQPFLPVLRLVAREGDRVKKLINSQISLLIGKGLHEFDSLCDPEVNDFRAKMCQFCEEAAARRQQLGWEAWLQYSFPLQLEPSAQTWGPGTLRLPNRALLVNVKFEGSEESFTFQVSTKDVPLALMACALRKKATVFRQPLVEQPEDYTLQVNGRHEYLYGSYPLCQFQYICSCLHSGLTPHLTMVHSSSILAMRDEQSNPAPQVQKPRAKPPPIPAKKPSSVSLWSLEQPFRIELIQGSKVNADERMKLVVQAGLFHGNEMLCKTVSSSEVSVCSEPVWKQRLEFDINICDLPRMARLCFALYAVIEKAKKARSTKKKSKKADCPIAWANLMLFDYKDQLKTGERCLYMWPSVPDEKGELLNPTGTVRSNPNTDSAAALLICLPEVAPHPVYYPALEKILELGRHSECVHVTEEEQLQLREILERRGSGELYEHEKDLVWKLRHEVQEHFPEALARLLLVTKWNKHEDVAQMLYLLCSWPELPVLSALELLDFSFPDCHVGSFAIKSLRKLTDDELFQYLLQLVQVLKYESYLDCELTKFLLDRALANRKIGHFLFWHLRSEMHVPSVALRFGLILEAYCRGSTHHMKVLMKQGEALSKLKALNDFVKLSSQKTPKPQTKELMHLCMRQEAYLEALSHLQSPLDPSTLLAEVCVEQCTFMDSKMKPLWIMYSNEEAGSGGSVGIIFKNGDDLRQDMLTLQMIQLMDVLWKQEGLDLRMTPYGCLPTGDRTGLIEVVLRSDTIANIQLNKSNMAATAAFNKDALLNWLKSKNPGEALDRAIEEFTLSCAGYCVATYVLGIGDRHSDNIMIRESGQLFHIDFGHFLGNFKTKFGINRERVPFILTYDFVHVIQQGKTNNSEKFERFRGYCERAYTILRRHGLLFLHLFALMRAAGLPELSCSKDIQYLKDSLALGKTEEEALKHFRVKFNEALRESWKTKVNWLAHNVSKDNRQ
In words: Inhibition of human recombinant PI3Kdelta assessed as PIP3 production by AlphaScreen assay.

Data set [5] concerns the target Sodium channel protein type 2 subunit alpha (Homo sapiens) (UniProt Q99250). In words: Inhibition of human Nav1.2 channel expressed in CHO cells at 20.4 +/- 2.4 uM by patch clamp assay. In kind it is cell-based.
Data set [6] relates to Canis familiaris. Nature of the data set: Inhibition of ADP-induced platelet aggregation in iv dosed Beagle dog assessed as blood loss volume. To be noted: in vivo. In kind it is organism-based, Canis lupus familiaris. Put shortly:
(§2)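 Anaesthetized dogs in a modified Folts' model. Saline vehicle given first, then consecutive iv doses over 30 min periods (bolus 0.03–1.3 µg/kg plus infusion 0.005–0.24 µg/kg/min). Measured: cyclic flow reductions, bleeding time, blood loss, ex vivo ADP-induced whole blood aggregation (Multiplate), and plasma exposure, related by PKPD.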

Data set [7] in a line: Half life in human hepatocytes at 2 uM by LCMS analysis. In kind it is ADME, cell-based, Hepatocyte. The essentials: (§3)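 Test compound incubated with human hepatocytes. Intrinsic clearance and half-life derived from compound disappearance.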
The target of data set [8] is Voltage-dependent N-type calcium channel subunit alpha-1B (Homo sapiens) (UniProt Q00975). In words: Inhibition of human Cav2.2 channel expressed in CHO cells at 20.4 +/- 2.4 uM by patch clamp assay. In kind it is cell-based.
The target of data set [9] is Voltage-gated inwardly rectifying potassium channel KCNH2 (Homo sapiens, UniProt Q12809). In words: Inhibition of human ERG channel expressed in CHO cells at 20.4 +/- 2.4 uM by patch clamp assay. In kind it is cell-based.
The species entered for data set [10] is Canis familiaris. Nature of the data set: Ex vivo antiplatelet activity in Beagle dog assessed as inhibition of ADP-induced platelet aggregation. Type of data set: functional, Canis lupus familiaris. Put shortly:
as §2

For data set [11], the target named is Voltage-dependent L-type calcium channel subunit alpha-1C (Homo sapiens, UniProt Q13936). Nature of the data set: Inhibition of human CACNA1C channel expressed in CHO cells at 20.4 +/- 2.4 uM by patch clamp assay. Type of data set: cell-based.
In data set [12] the target is Voltage-dependent T-type calcium channel subunit alpha-1H (Homo sapiens) (UniProt O95180). In words: Inhibition of human Cav3.2 channel expressed in CHO cells at 20.4 +/- 2.4 uM by patch clamp assay. Type of data set: cell-based.
The nature of data set [13]: Antiplatelet activity against human platelet assessed as inhibition of ADP-induced whole blood aggregation by impedance aggregometry.
Data set [14] can be described thus: Antiplatelet activity against human platelet assessed as inhibition of collagen-induced platelet rich plasma aggregation by light transmission aggregometry. Type of data set: functional, cell-free. The essentials: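 Human platelet rich plasma stimulated with collagen. Aggregation read by light transmission aggregometry in an in-house 96-well plate format.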

For data set [15], the target named is Phosphatidylinositol 4,5-bisphosphate 3-kinase catalytic subunit gamma isoform (Homo sapiens, UniProt P48736). In words: Inhibition of human recombinant PI3Kgamma assessed as PIP3 production by AlphaScreen assay.
The nature of data set [16]: Fraction unbound in human plasma after 18 hrs at 37 degC after 18 hrs. Type of data set: ADME, cell-free. The essentials: (§4)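 Human and dog plasma. Fraction unbound measured by equilibrium dialysis, 18 h at 37 °C, reported as % unbound.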
The nature of data set [17]: Clearance in Beagle dog at 1 umol/kg, iv and 2 umol/kg, po. Type of data set: ADME, organism-based, Canis lupus familiaris. The following applies: in vivo. Put shortly:
as §1

For another data set, the system named is CHO. In words: Inhibition of human IKs channel expressed in CHO cells at 20.4 +/- 2.4 uM by patch clamp assay. Type of data set: cell-based.
For data set [18], the target named is Sodium channel protein type 5 subunit alpha (Homo sapiens, UniProt Q14524). Nature of the data set: Inhibition of human Nav1.5 channel expressed in CHO cells at 20.4 +/- 2.4 uM by patch clamp assay. In kind it is cell-based.
Sodium channel protein type 5 subunit alpha, sequence (Q14524 whole entry): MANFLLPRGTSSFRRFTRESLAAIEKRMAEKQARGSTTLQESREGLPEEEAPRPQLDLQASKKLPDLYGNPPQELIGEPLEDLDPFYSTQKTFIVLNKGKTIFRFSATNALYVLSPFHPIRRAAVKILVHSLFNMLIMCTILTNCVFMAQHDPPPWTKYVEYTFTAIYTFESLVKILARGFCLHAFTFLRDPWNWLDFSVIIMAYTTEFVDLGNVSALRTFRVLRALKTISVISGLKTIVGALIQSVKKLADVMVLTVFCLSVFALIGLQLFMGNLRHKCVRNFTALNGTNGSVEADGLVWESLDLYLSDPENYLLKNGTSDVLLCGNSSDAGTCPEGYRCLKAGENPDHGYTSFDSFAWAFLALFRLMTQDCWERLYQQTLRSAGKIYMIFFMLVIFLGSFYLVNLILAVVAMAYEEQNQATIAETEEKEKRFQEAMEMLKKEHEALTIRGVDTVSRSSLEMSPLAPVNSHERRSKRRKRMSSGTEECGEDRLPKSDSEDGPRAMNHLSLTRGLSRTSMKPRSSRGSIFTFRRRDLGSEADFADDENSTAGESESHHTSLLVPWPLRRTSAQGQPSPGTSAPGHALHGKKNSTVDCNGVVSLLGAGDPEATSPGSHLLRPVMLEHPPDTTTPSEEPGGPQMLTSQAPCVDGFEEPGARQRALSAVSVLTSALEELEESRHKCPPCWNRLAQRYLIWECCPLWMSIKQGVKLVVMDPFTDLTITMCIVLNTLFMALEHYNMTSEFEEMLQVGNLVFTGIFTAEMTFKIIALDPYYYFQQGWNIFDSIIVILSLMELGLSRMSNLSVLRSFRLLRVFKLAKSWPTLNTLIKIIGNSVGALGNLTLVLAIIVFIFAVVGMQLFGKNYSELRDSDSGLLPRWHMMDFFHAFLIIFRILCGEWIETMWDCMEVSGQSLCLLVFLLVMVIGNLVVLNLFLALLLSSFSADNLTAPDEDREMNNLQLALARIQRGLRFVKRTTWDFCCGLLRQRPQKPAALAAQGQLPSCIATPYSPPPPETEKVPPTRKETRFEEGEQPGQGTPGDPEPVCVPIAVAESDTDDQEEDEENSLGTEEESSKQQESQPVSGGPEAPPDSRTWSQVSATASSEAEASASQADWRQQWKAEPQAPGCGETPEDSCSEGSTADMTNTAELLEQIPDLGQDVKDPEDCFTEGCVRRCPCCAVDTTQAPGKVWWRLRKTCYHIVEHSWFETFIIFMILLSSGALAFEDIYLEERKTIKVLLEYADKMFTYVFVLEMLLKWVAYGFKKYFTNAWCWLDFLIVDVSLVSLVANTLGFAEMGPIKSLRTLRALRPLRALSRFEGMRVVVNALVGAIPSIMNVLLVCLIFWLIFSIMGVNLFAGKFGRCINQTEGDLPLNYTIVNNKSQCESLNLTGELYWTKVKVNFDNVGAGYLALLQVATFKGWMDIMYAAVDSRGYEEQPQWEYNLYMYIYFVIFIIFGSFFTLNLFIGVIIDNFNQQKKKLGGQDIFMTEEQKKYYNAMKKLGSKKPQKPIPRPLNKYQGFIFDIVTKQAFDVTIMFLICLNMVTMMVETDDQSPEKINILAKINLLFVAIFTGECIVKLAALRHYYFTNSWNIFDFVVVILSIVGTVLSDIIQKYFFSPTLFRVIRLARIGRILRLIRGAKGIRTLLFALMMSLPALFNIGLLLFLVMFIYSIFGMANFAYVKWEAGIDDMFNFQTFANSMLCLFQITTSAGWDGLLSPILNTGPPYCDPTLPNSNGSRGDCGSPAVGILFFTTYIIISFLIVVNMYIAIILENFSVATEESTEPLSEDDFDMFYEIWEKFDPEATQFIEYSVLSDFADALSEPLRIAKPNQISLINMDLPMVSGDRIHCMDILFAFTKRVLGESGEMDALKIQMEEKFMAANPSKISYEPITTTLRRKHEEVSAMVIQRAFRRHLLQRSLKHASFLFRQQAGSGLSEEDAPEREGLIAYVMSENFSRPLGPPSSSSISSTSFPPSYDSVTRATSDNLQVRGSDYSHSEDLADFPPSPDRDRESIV
The target in data set [19] is Voltage-dependent calcium channel subunit alpha-2/delta-1 (Homo sapiens) (UniProt P54289). In words: Inhibition of human CACNA2D1 channel expressed in CHO cells at 20.4 +/- 2.4 uM by patch clamp assay. Type of data set: cell-based.
Voltage-dependent calcium channel subunit alpha-2/delta-1 (Homo sapiens), sequence (P54289 25-956 limits assumed): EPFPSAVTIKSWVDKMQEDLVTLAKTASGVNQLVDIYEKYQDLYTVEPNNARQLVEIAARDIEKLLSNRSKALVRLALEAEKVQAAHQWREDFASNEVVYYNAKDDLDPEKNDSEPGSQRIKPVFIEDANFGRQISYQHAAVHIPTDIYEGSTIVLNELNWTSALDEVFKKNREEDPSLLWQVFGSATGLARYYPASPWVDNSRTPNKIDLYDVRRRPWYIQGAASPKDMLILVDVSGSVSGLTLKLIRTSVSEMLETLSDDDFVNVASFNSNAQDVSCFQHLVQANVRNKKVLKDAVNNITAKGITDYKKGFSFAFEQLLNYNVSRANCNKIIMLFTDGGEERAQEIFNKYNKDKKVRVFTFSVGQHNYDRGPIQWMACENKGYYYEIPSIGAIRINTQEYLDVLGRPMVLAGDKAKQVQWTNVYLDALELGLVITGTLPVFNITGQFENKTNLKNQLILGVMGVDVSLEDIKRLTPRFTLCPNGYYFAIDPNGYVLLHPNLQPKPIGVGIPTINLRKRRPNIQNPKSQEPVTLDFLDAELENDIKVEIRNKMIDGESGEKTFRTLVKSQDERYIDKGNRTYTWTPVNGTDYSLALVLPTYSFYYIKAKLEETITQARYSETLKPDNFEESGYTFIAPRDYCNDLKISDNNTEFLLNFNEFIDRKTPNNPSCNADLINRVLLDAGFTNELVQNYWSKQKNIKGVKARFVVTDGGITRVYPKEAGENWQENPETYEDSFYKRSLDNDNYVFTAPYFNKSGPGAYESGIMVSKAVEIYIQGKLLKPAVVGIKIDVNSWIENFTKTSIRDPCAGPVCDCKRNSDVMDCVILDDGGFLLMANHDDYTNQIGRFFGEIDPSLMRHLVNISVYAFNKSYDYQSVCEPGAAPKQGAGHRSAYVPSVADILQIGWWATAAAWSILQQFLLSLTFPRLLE
Voltage-dependent calcium channel subunit alpha-2/delta-1 (Homo sapiens), sequence (P54289 957-1103 limits assumed): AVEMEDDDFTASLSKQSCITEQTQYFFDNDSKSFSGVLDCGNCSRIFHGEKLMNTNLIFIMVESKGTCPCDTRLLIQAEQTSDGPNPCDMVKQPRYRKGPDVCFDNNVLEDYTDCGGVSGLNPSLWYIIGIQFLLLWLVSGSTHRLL
The target in data set [20] is Voltage-dependent L-type calcium channel subunit beta-2 (Homo sapiens) (UniProt Q08289). In words: Inhibition of human CACNB2 channel expressed in CHO cells at 20.4 +/- 2.4 uM by patch clamp assay. Type of data set: cell-based.
The nature of data set [21]: Oral bioavailability in Beagle dog at 2 umol/kg. Type of data set: ADME, organism-based, Canis lupus familiaris. The following applies: in vivo. The essentials: as §1
A short description of data set [22]: Antiplatelet activity against dog platelet assessed as inhibition of ADP-induced whole blood aggregation by impedance aggregometry. To be noted: Canis lupus familiaris.
Data set [23] concerns Canis familiaris. In words: Inhibition of ADP-induced platelet aggregation in iv dosed Beagle dog assessed as bleeding time. To be noted: in vivo. Type of data set: organism-based, Canis lupus familiaris. Put shortly:
as §2

A short description of data set [24]: Fraction unbound in dog plasma after 18 hrs at 37 degC after 18 hrs. Type of data set: ADME, cell-free, Canis lupus familiaris. Put shortly: as §4
The species named for the next data set is Rattus norvegicus. Nature of the data set: Effect on insulin resistance in Sprague-Dawley rat assessed as HOMA-index at maximum compound concentration. To be noted: in vivo. Type of data set: ADME, organism-based. Put shortly: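 Sprague-Dawley rats given compound. Relative HOMA insulin resistance index (plasma glucose × plasma insulin) compared with baseline and related to plasma concentration.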

Data set [25] in a line: Half life in iv dosed healthy volunteers plasma. Type of data set: ADME, organism-based. The following applies: human.
A short description of data set [26]: Volume of distribution in iv dosed healthy volunteers. In kind it is ADME, organism-based. The following applies: human, in vivo.
For another data set, the system named is Hepatocyte. Nature of the data set: Intrinsic clearance in human hepatocytes at 2 uM by LCMS analysis. Type of data set: ADME, cell-based. The essentials: as §3
Data set [27] in a line: Lipophilicity, log D of the compound at pH 7.4 by HPLC method. In kind it is physicochemical. The following applies: buffer. The essentials: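 LogD measured experimentally at pH 7.4 by an HPLC method.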
A short description of data set [28]: Apparent permeability across apical to basolateral side of human Caco2 cells at 10 uM at pH 6.5 by LC-tandem MS analysis. In kind it is ADME, cell-based. The following applies: Caco-2, pH 6.5. Put shortly:
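Caco-2 monolayers, apical-to-basolateral transport at pH 6.5. Result given as apparent permeability (Papp).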

Sodium channel protein type 2 subunit alpha (Homo sapiens), sequence (Q99250 whole entry, looked up): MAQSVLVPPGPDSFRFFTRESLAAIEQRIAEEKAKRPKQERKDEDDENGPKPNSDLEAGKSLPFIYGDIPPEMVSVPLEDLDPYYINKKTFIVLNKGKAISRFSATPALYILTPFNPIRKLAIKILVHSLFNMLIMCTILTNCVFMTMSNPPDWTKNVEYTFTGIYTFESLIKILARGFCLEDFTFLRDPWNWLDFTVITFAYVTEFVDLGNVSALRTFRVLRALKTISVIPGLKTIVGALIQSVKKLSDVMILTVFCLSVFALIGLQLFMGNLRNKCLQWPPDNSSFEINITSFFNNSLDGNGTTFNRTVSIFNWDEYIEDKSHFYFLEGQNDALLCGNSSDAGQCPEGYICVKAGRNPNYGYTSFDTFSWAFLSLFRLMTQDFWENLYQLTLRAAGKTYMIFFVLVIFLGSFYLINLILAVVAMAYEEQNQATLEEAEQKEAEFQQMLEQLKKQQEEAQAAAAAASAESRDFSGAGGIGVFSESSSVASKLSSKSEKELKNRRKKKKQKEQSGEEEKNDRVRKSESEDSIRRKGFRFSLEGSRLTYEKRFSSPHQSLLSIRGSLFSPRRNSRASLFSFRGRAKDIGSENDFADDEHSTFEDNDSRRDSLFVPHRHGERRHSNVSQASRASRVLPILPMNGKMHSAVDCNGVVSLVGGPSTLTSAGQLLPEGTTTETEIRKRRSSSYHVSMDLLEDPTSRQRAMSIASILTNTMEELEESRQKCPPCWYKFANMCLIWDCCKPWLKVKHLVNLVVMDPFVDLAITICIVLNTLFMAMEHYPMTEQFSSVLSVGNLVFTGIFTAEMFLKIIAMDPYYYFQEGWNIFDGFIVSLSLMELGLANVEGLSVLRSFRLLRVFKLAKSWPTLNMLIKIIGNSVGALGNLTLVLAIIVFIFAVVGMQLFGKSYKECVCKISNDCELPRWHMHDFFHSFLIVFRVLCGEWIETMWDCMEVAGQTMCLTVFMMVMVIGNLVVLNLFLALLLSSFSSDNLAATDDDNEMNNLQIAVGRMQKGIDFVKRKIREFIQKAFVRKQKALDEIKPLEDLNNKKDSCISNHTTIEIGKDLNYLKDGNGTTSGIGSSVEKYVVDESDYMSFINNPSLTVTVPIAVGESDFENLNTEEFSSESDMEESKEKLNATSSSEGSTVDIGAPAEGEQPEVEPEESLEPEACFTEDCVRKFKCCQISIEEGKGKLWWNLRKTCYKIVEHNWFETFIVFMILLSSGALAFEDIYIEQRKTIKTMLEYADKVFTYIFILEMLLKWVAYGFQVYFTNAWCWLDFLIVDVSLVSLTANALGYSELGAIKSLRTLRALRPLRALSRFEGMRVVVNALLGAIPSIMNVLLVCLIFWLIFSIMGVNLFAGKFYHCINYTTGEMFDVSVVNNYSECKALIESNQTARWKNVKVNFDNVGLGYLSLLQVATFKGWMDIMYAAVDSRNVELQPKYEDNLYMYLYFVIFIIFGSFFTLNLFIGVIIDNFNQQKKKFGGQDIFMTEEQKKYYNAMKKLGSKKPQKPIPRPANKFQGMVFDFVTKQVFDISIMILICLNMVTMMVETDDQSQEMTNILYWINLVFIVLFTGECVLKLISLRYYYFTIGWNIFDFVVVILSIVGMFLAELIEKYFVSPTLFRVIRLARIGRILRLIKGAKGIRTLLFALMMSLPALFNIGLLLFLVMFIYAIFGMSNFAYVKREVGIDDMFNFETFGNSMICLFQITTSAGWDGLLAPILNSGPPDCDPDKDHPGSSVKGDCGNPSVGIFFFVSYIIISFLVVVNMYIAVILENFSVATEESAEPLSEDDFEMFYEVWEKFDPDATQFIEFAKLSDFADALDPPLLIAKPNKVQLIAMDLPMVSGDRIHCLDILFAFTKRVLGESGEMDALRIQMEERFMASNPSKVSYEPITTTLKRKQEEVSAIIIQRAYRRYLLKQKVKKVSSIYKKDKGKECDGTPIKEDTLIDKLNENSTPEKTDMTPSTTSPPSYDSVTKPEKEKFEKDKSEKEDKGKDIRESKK

Consider `C[C@@H](Oc1ccccc1)c1cc(C(=O)N(C)CCO)cn2c(=O)cc(N3CCOCC3)nc12`, for which the “inhibition (INH)” value in [1], in data set [9], in data set [11] and in data set [18] was “Not Active” throughout. The solubility in data set [2] was more than 1800 µM. Also, in data set [3], the Vd came to 1.2 L/kg. Besides, the IC50 turned out to be 0.4 µM in [4]; 1.2 µM in data set [13]; 0.21 µM in data set [14]; 83 µM in [15]; 0.95 µM in [22]. The inhibition entry (in data set [5]; in data set [8]; in data set [12]; in the data set with CHO; in [19]; in [20]) was “inactive” throughout. Also, the “fold change (FC)” value in the data set with Canis familiaris [6] and with Canis familiaris [23] was 3.5 each time. The compound further gave a half-life at 2 µM in data set [7] of more than 173 min. Besides, the EC80 in the data set listed under Canis familiaris [10] amounted to 0.69 µM. In addition, the fraction unbound at 18 h in [16] is 0.26; in [24], 0.42. The compound further displayed a clearance in [17] of 8 mL/min/kg. In [21], the bioavailability is 31%. In the data set filed under Rattus norvegicus, the Activity entry is given as “Non-toxic”.
`Cc1cc([C@@H](C)Nc2ccccc2C(=O)O)c2nc(N3CCOCC3)cc(=O)n2c1` [AZD-6482] yielded a half-life in data set [25] of 5 min. Moreover, the solubility in data set [2] turned out to be 100 µM (≈ 40.8 µg/mL). In addition, the Vd in data set [26] was 40 L; in data set [3], 14 L/kg. In addition, the “Intrinsic clearance (CLint)” value in the data set with Hepatocyte was found to be 17.5 µL/min. For the same compound, in [7], the half-life at 2 µM is 40 min. The compound further registered a pH-dependent lipophilicity (logD) in [27] of 0.75. The IC50 was 0.27 µM in data set [13] and 0.28 µM in [14]. Further, the unbound share (fraction unbound) at 18 h in data set [16] came out at 0.08; in data set [24], 0.1. The compound further came in with a clearance in data set [17] of 17 mL/min/kg. Besides, the Papp A→B at 10 µM in data set [28] was 18 ×10⁻⁶ cm/s.
